CHRM4 antagonist – human M4 muscarinic receptor antagonists, primary screen, CHO cells, Fluo-8 calcium fluorescence; inhibition, % at 3 µM; Muscarinic acetylcholine receptor M4 (Homo sapiens), P08173; hit rate 0.73% among 360,000; CHO-hM4 cells, ACh EC80; AID 624125, 2012;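 active = inhibition above its plate's cutoff, the mean inhibition of sample wells plus 3 SD, cut at about 27% in these data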;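 also: 0% = acetylcholine EC80 with DMSO and 100% = DMSO without agonist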
Target sequence (P08173 whole entry, looked up): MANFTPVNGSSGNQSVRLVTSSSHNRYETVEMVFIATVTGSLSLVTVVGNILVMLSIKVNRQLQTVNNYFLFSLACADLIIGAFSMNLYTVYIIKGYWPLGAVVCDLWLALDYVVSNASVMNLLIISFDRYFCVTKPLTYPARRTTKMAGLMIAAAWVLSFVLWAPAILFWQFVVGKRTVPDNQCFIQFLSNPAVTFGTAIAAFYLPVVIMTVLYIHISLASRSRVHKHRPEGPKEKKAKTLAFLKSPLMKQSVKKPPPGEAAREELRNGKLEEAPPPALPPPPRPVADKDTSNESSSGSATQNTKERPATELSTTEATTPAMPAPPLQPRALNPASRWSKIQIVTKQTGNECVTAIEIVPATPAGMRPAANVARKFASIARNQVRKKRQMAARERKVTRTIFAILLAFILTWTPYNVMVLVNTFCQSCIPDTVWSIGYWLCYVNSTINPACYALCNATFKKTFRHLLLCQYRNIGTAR
M4 ag – human M4 muscarinic receptor agonists, primary screen, CHO-K1 cells, Fluo-8 calcium fluorescence. CHO-K1 hM4/Gqi5; vehicle 0%, full acetylcholine response 100%. activation, % at 3 µM. AID 624127, 2012. hit rate 0.14% among 360,000;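 active = activation above the run mean over all test wells plus 3 SD, cut at about 32% in these data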;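 also: peak over basal fluorescence ratio per well then scaled between controls; 0% = DMSO wells and 100% = acetylcholine at EC100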
M5 ag – human M5 muscarinic receptor agonists, primary screen, CHO-K1 cells, Fluo-8 calcium fluorescence. Muscarinic acetylcholine receptor M5 (Homo sapiens), P08912. CHO-K1 hM5 cells; 0% DMSO wells, 100% maximal acetylcholine response. activation, % at 3 µM. hit rate 0.19% among 360,000. AID 624037, 2012;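 active = activation above the run's mean over test compounds plus 3 SD, cut at about 23% in these data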;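 also: signal is peak over basal fluorescence ratio across the kinetic read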
M5 antag – human M5 muscarinic receptor antagonists, primary screen, CHO cells, Fluo-8 calcium fluorescence. Muscarinic acetylcholine receptor M5 (Homo sapiens), P08912. CHO-hM5 cells, ACh EC80. inhibition, % at 3 µM. hit rate 0.59% among 360,000. AID 624040, 2012;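 active = inhibition above a per-plate cutoff, the mean of that plate's test compounds plus 3 SD, cut at about 27% in these data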;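 also: 0% = acetylcholine EC80 with DMSO and 100% = DMSO without agonist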
CHRM4 PAM – human M4 muscarinic receptor positive allosteric modulators, primary screen, CHO-K1 cells, Fluo-8 calcium fluorescence | hit rate 0.4% among 360,000 | Muscarinic acetylcholine receptor M4 (Homo sapiens), P08173 | AID 624126, 2012 | CHO-K1 hM4/Gqi5, ACh EC20; 0% = ACh EC20, 100% = maximal ACh | activation, % at 3 µM;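 active = activation above its plate's cutoff, the mean activation of sample wells plus 3 SD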
CHRM5 PAM – human M5 muscarinic receptor positive allosteric modulators, primary screen, CHO-K1 cells, Fluo-8 calcium fluorescence; Muscarinic acetylcholine receptor M5 (Homo sapiens), P08912; CHO-K1 hM5, ACh EC20 PAM; 0% = ACh EC20, 100% = ACh EC100; activation, % at 3 µM; hit rate 0.3% among 360,000; AID 624038, 2012;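 active = activation above the run cutoff, the mean activation of all test compounds plus 3 SD, cut at about 18% in these data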
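Assay system: CHO-K1 hM5 cells / Incubation: Fluo-8 loading 80 min at 37 °C plus 30 min room temperature / Technique: Fluo-8 calcium dye fluorescence, kinetic read / Repeats: single replicate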
Active calls of the source: *. Shown are actives, neighbours in structure and some others; about 1.8% of the full set was active somewhere.

`CCOC(=O)[C@]12Cc3cc(Cl)ccc3[C@H]1N(C1CCCCC1)C(=O)c1ccccc12` gave CHRM4 antagonist 29.6*, M4 ag -1.8, M5 ag 23.9*, M5 antag 2.1, CHRM4 PAM 1.4 and CHRM5 PAM 11.7.
Cc1cc(Cl)ccc1C(=O)C1CCCN(C2CCSCC2)C1 (configuration not stated) was read as CHRM4 antagonist 33.3*, M4 ag 2.0, M5 ag -9.3, M5 antag 10.9, CHRM4 PAM -23.8 and CHRM5 PAM -20.4.
For CCCCn1nnnc1C(CCSC)N1CCC2(CC1)C(=O)NCN2c1ccccc1 (configuration not stated) the results were CHRM4 antagonist 13.2, M4 ag 21.9, M5 ag 12.4, M5 antag 7.0, CHRM4 PAM -12.7 and CHRM5 PAM -9.4.
Screening COc1ccc(-n2nnnc2C(c2ccccc2)N2CCC(n3c(=O)[nH]c4ccccc43)CC2)cc1 (configuration not stated) returned CHRM4 antagonist 24.8, M4 ag 18.9, M5 ag 6.0, M5 antag 22.5, CHRM4 PAM -12.0 and CHRM5 PAM -18.2.
COc1ccc(-n2nnnc2C(c2cccc(OC)c2OC)N2CCC(n3c(=O)[nH]c4ccccc43)CC2)cc1 (configuration not stated) was read as CHRM4 antagonist 17.6, M4 ag 17.5, M5 ag 15.1, M5 antag 8.8, CHRM4 PAM -8.4 and CHRM5 PAM -16.3.
Screening CN(Cc1cccc(-c2ccncc2)c1)C(=O)Oc1ccc([N+](=O)[O-])cc1 returned CHRM4 antagonist 22.6, M4 ag 13.4, M5 ag 0.2, M5 antag 21.9, CHRM4 PAM -11.2 and CHRM5 PAM -22.7.
O=C1C=C2c3ccccc3CC(C(=O)O)C2CC1 (configuration not stated) was read as CHRM4 antagonist -0.2, M4 ag 1.2, M5 ag 3.3, M5 antag -7.4, CHRM4 PAM 6.5 and CHRM5 PAM 4.6.
Screening CN1[C@@H]2CC[C@H]1CC(OC1c3ccccc3CCc3ccccc31)C2 (some centres not stated) returned CHRM4 antagonist 99.8*, M4 ag 6.3, M5 ag -0.8, M5 antag 99.3*, CHRM4 PAM -18.8 and CHRM5 PAM -18.7.
`Cc1cc(C=O)c(C)n1CC1CCCO1` (configuration not stated) gave CHRM4 antagonist -9.0, M4 ag 0.6, M5 ag -6.8, M5 antag -11.4, CHRM4 PAM 4.2 and CHRM5 PAM 18.4*.
Screening O=C(c1ccc(C(F)(F)F)cc1)C1CCCN(C2CCSCC2)C1 (configuration not stated) returned CHRM4 antagonist 24.4, M4 ag 1.7, M5 ag -10.3, M5 antag -7.2, CHRM4 PAM -21.1 and CHRM5 PAM -11.0.
For O=c1[nH]c2ccccc2n1C1CCN(C(c2ccccc2)c2nnnn2-c2ccc3c(c2)OCCO3)CC1 (configuration not stated) the results were CHRM4 antagonist 34.0*, M4 ag 21.1, M5 ag 1.5, M5 antag 15.1, CHRM4 PAM -5.9 and CHRM5 PAM -15.3.
For CCOC(=O)[C@]12Cc3cc(OC)ccc3[C@H]1N(C1CCCCC1)C(=O)c1ccccc12 the results were CHRM4 antagonist 19.6, M4 ag -1.8, M5 ag 19.8, M5 antag 3.5, CHRM4 PAM -1.8 and CHRM5 PAM 8.7.
Screening COc1cccc(C(c2nnnn2-c2ccc3c(c2)OCCO3)N2CCC(n3c(=O)[nH]c4ccccc43)CC2)c1OC (configuration not stated) returned CHRM4 antagonist 13.2, M4 ag 23.2, M5 ag 29.8*, M5 antag 14.6, CHRM4 PAM -9.9 and CHRM5 PAM -9.5.
`Cc1ccc(CN2CCN(Cc3ccccc3F)CC2)cc1` gave CHRM4 antagonist -5.7, M4 ag 0.7, M5 ag -5.8, M5 antag -9.5, CHRM4 PAM 4.1 and CHRM5 PAM 26.0*.
`CC(=O)c1ccc(-c2ccccc2)cc1` gave CHRM4 antagonist 2.0, M4 ag 0.1, M5 ag -0.8, M5 antag -7.4, CHRM4 PAM -0.3 and CHRM5 PAM 1.3.
CC(Oc1ccc(-c2ccccc2)cc1)C(=O)O (configuration not stated) was read as CHRM4 antagonist 0.4, M4 ag 0.2, M5 ag -8.4, M5 antag -3.6, CHRM4 PAM 4.2 and CHRM5 PAM 18.2*.
For CC(C)CN1Cc2ccccc2-n2nncc2C1 the results were CHRM4 antagonist 2.8, M4 ag 0.2, M5 ag -2.2, M5 antag -2.5, CHRM4 PAM -0.3 and CHRM5 PAM 1.6.
Screening O=C(CCC(=O)N1C[C@H]2C[C@@H](C1)c1cccc(=O)n1C2)NCc1cccc(C(F)(F)F)c1 returned CHRM4 antagonist 98.8*, M4 ag -0.8, M5 ag 0.6, M5 antag 3.6, CHRM4 PAM -16.9 and CHRM5 PAM 0.2.
Screening COc1ccc(-n2nnnc2C(c2cccs2)N2CCC(n3c(=O)[nH]c4ccccc43)CC2)cc1 (configuration not stated) returned CHRM4 antagonist 36.4*, M4 ag 17.5, M5 ag 4.1, M5 antag 7.0, CHRM4 PAM -9.1 and CHRM5 PAM -21.2.
Screening O=C1NCN(c2ccccc2)C12CCN(C(c1cccc3ccccc13)c1nnnn1-c1ccc3c(c1)OCCO3)CC2 (configuration not stated) returned CHRM4 antagonist -4.3, M4 ag 1.4, M5 ag 0.8, M5 antag 1.7, CHRM4 PAM 1.8 and CHRM5 PAM 0.9.
`CCOC(=O)[C@]12Cc3c(cc(OC)c(OC)c3OC)[C@H]1N(C(C)C)C(=O)c1cc(OC)ccc12` gave CHRM4 antagonist -3.5, M4 ag 1.2, M5 ag 5.0, M5 antag -0.3, CHRM4 PAM 4.5 and CHRM5 PAM 5.2.
`N#CC1c2ccccc2-n2nncc2CN1C(=O)CCc1ccccc1` (configuration not stated) gave CHRM4 antagonist -14.6, M4 ag 2.3, M5 ag 0.9, M5 antag -9.9, CHRM4 PAM 4.1 and CHRM5 PAM 7.5.

Screens deposited in PubChem BioAssay by The Scripps Research Institute Molecular Screening Center.
